Measured values as given in ChEMBL document CHEMBL2346664, “Synthesis, characterization and in vitro anticancer evaluation of novel 1,2,4-triazolin-3-one derivatives” (2013).

What was measured:
Format in all cases: functional
[1] = system: Malme-3M; experiment: Growth inhibition of human MALME-3M cells assessed as cell growth at 10 '-8 M after 48 hrs by sulforhodamine B assay; settings: read-out: Activity
[2] = system: A498; experiment: Growth inhibition of human A498 cells assessed as cell growth at 10 '-4 M after 48 hrs by sulforhodamine B assay; settings: A498, 48 h, read-out: Activity
How it was run: (§1)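 Percent growth at each of the five concentrations of the 48 h continuous-exposure NCI SRB screen. Drug stocks were in DMSO at 400× the top final concentration and diluted in medium with gentamicin. Growth was calculated as [(Ti-Tz)/(C-Tz)]×100 when Ti ≥ Tz, or [(Ti-Tz)/Tz]×100 when Ti < Tz. Tz plates were fixed at drug addition; untreated wells served as control. Absorbance was read at 515 nm.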

[3] = system: SK-MEL-28; experiment: Growth inhibition of human SK-MEL-28 cells assessed as cell growth at 10 '-8 M after 48 hrs by sulforhodamine B assay; settings: SK-MEL-28, 48 h, read-out: Activity
[4] = system: HCT-15; experiment: Growth inhibition of human HCT15 cells assessed as cell growth at 10 '-8 M after 48 hrs by sulforhodamine B assay; settings: HCT-15, 48 h, read-out: Activity
[5] = system: BT-549; experiment: Growth inhibition of human BT549 cells after 48 hrs by sulforhodamine B assay; settings: BT-549, 48 h
How it was run: (§2)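 NCI 60-cell-line five-dose screen at 0.01, 0.1, 1, 10 and 100 µM final. Cells were plated at 5,000–40,000/well and grown 24 h at 37 °C, 5% CO2, then exposed to drug continuously for 48 h. Adherent cells were fixed with cold TCA (10% final) and stained with SRB; absorbance read at 515 nm. GI50 is the concentration where [(Ti-Tz)/(C-Tz)]×100 = 50, with Tz plates fixed at drug addition.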

[6] = system: A549; experiment: Growth inhibition of human A549 cells assessed as cell growth at 10 '-5 M after 48 hrs by sulforhodamine B assay; settings: A549, 48 h, read-out: Activity; how it was run: as §1
[7] = system: SNB-75; experiment: Growth inhibition of human SNB75 cells assessed as cell growth at 10 '-4 M after 48 hrs by sulforhodamine B assay; settings: SNB-75, 48 h, read-out: Activity
[8] = system: SF-539; experiment: Growth inhibition of human SF539 cells assessed as cell growth at 10 '-7 M after 48 hrs by sulforhodamine B assay; settings: SF-539, 48 h, read-out: Activity
[9] = system: SK-MEL-5; experiment: Growth inhibition of human SK-MEL-5 cells assessed as cell growth at 10 '-7 M after 48 hrs by sulforhodamine B assay; settings: SK-MEL-5, 48 h, read-out: Activity
[10] = system: SK-MEL-2; experiment: Growth inhibition of human SK-MEL-2 cells assessed as cell growth at 10 '-6 M after 48 hrs by sulforhodamine B assay; settings: SK-MEL-2, 48 h, read-out: Activity
[11] = system: KM12; experiment: Growth inhibition of human KM12 cells assessed as cell growth at 10 '-5 M after 48 hrs by sulforhodamine B assay; settings: KM12, 48 h, read-out: Activity
[12] = system: BT-549; experiment: Growth inhibition of human BT549 cells assessed as cell growth at 10 '-7 M after 48 hrs by sulforhodamine B assay; settings: BT-549, 48 h, read-out: Activity; how it was run: as §1
[13] = system: UACC-62; experiment: Growth inhibition of human UACC62 cells assessed as growth inhibition at 10 uM after 48 hrs by sulforhodamine B assay; settings: UACC-62, 48 h, read-out: GI
[14] = system: SK-MEL-5; experiment: Growth inhibition of human SK-MEL-5 cells assessed as cell growth at 10 '-8 M after 48 hrs by sulforhodamine B assay; settings: SK-MEL-5, 48 h, read-out: Activity
[15] = system: 786-0; experiment: Growth inhibition of human 786-0 cells assessed as cell growth at 10 '-5 M after 48 hrs by sulforhodamine B assay; settings: 786-0, 48 h, read-out: Activity; how it was run: as §1
[16] = system: MDA-MB-231; experiment: Growth inhibition of human MDA-MB-231 cells assessed as cell growth at 10 '-7 M after 48 hrs by sulforhodamine B assay; settings: MDA-MB-231, 48 h, read-out: Activity
[17] = system: MDA-MB-231; experiment: Growth inhibition of human MDA-MB-231 cells assessed as growth inhibition at 10 uM after 48 hrs by sulforhodamine B assay; settings: MDA-MB-231, 48 h, read-out: GI
[18] = system: SR; experiment: Growth inhibition of human SR cells after 48 hrs by sulforhodamine B assay
[19] = system: T47D; experiment: Growth inhibition of human T47D cells assessed as cell growth at 10 '-5 M after 48 hrs by sulforhodamine B assay; settings: read-out: Activity
[20] = system: UACC-257; experiment: Growth inhibition of human UACC257 cells assessed as growth inhibition at 10 uM after 48 hrs by sulforhodamine B assay; settings: UACC-257, 48 h, read-out: GI
[21] = system: KM12; experiment: Growth inhibition of human KM12 cells assessed as cell growth at 10 '-8 M after 48 hrs by sulforhodamine B assay; settings: KM12, 48 h, read-out: Activity
[22] = system: OVCAR-5; experiment: Growth inhibition of human OVCAR5 cells assessed as growth inhibition at 10 uM after 48 hrs by sulforhodamine B assay; settings: OVCAR-5, 48 h, read-out: GI
[23] = system: UACC-257; experiment: Growth inhibition of human UACC257 cells assessed as cell growth at 10 '-7 M after 48 hrs by sulforhodamine B assay; settings: UACC-257, 48 h, read-out: Activity
[24] = system: CAKI-1; experiment: Growth inhibition of human CAKI-1 cells after 48 hrs by sulforhodamine B assay; settings: CAKI-1, 48 h; how it was run: as §2
[25] = Growth inhibition of human Hs 578T cells after 48 hrs by sulforhodamine B assay
How it was run: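 NCI 60-cell-line five-dose screen. Cells were plated at 5,000–40,000/well by doubling time and grown 24 h at 37 °C, 5% CO2. Time-zero plates were TCA-fixed. Drug from DMSO stock was tested at 0.01, 0.1, 1, 10 and 100 µM final for 48 h continuous exposure. Read-out was SRB at 515 nm. GI50 is the concentration giving 50% reduction in net protein increase versus untreated control.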

[26] = system: ACHN; experiment: Growth inhibition of human ACHN cells assessed as cell growth at 10 '-4 M after 48 hrs by sulforhodamine B assay; settings: read-out: Activity; how it was run: as §1
[27] = system: UO-31; experiment: Growth inhibition of human UO31 cells assessed as cell growth at 10 '-4 M after 48 hrs by sulforhodamine B assay; settings: UO-31, 48 h, read-out: Activity
[28] = system: MOLT-4; experiment: Growth inhibition of human MOLT4 cells assessed as growth inhibition at 10 uM after 48 hrs by sulforhodamine B assay; settings: MOLT-4, 48 h, read-out: GI
[29] = system: OVCAR-5; experiment: Growth inhibition of human OVCAR5 cells assessed as cell growth at 10 '-8 M after 48 hrs by sulforhodamine B assay; settings: OVCAR-5, 48 h, read-out: Activity
[30] = system: KM12; experiment: Growth inhibition of human KM12 cells assessed as cell growth at 10 '-4 M after 48 hrs by sulforhodamine B assay; settings: KM12, 48 h, read-out: Activity
[31] = read-out: LD50 (the source's name)

Compound: Cc1cc(=O)oc2cc(OCCn3c(C)nn(-c4ccc(Cl)cc4)c3=O)ccc12
- growth at 0.01 µM [1]: 105%
- growth at 100 µM [2]: -8%
- growth at 0.01 µM [3]: 105%
- growth at 0.01 µM [4]: 98%
- GI50 [5]: 1650 nM
- TGI [5]: 9940 nM
- CC50 [5, 31]: > 1000 nM
- growth at 10 µM [6]: 37%
- growth at 100 µM [7]: -25%
- growth at 0.1 µM [8]: 103%
- growth at 0.1 µM [9]: 92%
- growth at 1 µM [10]: 112%
- growth at 10 µM [11]: 21%
- growth at 0.1 µM [12]: 104%
- inhibition of growth at 10 µM [13]: 56.7%
- growth at 0.01 µM [14]: 97%
- growth at 10 µM [15]: 35%
- growth at 0.1 µM [16]: 88%
- inhibition of growth at 10 µM [17]: 52.5%
- GI50 [18]: 4970 nM
- TGI [18]: 6670 nM
- CC50 [18, 31]: > 1000 nM
- growth at 10 µM [19]: 45%
- inhibition of growth at 10 µM [20]: 77.5%
- growth at 0.01 µM [21]: 104%
- inhibition of growth at 10 µM [22]: 61.2%
- growth at 0.1 µM [23]: 101%
- GI50 [24]: 1000 nM
- TGI [24]: > 1000 nM
- CC50 [24, 31]: > 1000 nM
- GI50 [25]: 2820 nM
- TGI [25]: > 1000 nM
- CC50 [25, 31]: > 1000 nM
- growth at 100 µM [26]: 25%
- growth at 100 µM [27]: 39%
- inhibition of growth at 10 µM [28]: 62.4%
- growth at 0.01 µM [29]: 105%
- growth at 100 µM [30]: 12%
